core dimer inh: blocks dimerization of HCV core protein; TR-FRET GST/Flag-core106 dimerization, 1536-well; inhibition, % at 5 µM; actives 0.33% (n = 300,000); AID 1899;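 active = inhibition above the mean of all tested compounds plus 3 SD, set per screening campaign, cut at about 45% in these data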
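System: GST-tagged and Flag-tagged HCV core protein residues 1-106 / Input: core106 proteins, GST 13.5 nM and Flag 17 nM / Buffer or medium: KF-containing HEPES buffer, pH 7.45, DTT, CHAPS, BSA / Probe or stimulus: Eu-anti-GST and XL665-anti-Flag labelled anti-tag antibodies / Schedule: 4 h, 22.5 °C incubation / Technique: TR-FRET 671 and 617 nm emission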
SUMO HTRF inh: blocks human SUMOylation mediated by UBC9; P63279; HTRF SUMOylation assay, SAE1/SAE2 + UBC9, in vitro; inhibition, % at 35 µM; actives 0.36% (n = 290,000); AID 2006; in the data active = inhibition above about 50%, passing the limit was not always enough
Target sequence (P63279 whole entry, looked up): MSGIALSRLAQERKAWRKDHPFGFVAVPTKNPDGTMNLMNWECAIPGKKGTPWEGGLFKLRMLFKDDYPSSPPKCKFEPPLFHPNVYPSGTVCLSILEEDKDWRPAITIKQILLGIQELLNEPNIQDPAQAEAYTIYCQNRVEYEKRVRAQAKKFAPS
EBNA-1 inhibitor: blocks EBNA-1 binding to DNA. EBNA-1 DNA binding, fluorescence polarization. inhibition, % at 14.8 µM. actives 0.34% (n = 300,000). AID 1950; in the data active = inhibition above about 28%
ZTA counter: counter-screen for EBNA-1 inhibitors: inhibitors of Epstein-Barr virus ZTA. P03206. ZTA-DNA binding, fluorescence polarization. inhibition, % at 11 µM. actives 0.15% (n = 320,000). AID 2234; in the data active = inhibition above about 33%
Target sequence (P03206 whole entry, looked up): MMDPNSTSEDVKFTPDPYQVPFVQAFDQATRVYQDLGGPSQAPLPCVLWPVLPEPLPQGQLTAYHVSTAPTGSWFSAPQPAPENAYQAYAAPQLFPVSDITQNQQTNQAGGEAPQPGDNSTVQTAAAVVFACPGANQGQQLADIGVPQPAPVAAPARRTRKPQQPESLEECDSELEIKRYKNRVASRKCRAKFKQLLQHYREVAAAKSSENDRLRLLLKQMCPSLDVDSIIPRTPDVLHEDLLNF
HCV NS3 hel inh: inhibitors of Hepatitis C virus NS3 helicase | NS3 helicase DNA unwinding, Cy5 molecular beacon fluorescence | inhibition, % at 10.9 µM | actives 0.56% (n = 290,000) | AID 1800;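 active = inhibition above the mean of all tested compounds plus 3 SD, set per campaign, cut at about 35% in these data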
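Control set: DMSO versus 110 µM thioflavine S; Material: NS3 helicase fragment of HCV; Measured by: Cy5 fluorescence at 0 and 60 min, beacon hairpin quenching; Read-out basis: percent inhibition from t60/t0 fluorescence ratio; Times: reaction time 60 min, 25 °C; Repeats: single replicate; Compound dosing: single dose, 10.9 µM nominal final, DMSO 0.8% final.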
Hits are given with their value; . = inactive; / = no result shown. In the library only some 1.4% were active in any assay of this set; here they are far more common.

SMILES	core dimer inh	SUMO HTRF inh	EBNA-1 inhibitor	ZTA counter	HCV NS3 hel inh
COc1cc(C(=O)NC2CCCC(C)C2C)ccc1OCC(=O)N1CCOCC1 (stereo not drawn)	/	/	/	.	/
COc1ccc(C(C[N+](=O)[O-])c2c(C)[nH]n(-c3ccccc3)c2=O)cc1 (stereo not drawn)	.	87	.	.	.
Cc1cccn2c(=O)c3cc(S(=O)(=O)c4ccccc4)c(=N)n(Cc4ccco4)c3nc12	.	.	.	.	.
N#Cc1cccc(NC(=O)CSc2ccc3c4c(cccc24)C(=O)c2ccccc2-3)c1	67	.	.	.	.
Cn1c(SCC(=O)NC(=O)NCc2ccco2)nnc1-c1ccccc1	57	.	.	.	.
COc1ccccc1-c1cc(C(=O)Nc2sc3c(c2C#N)CCC(C)C3)c2ccccc2n1 (stereo not drawn)	47	.	.	.	.
CC(C)N1CC=C2C(C#N)=C(N)C(C#N)(C#N)[C@H](c3ccoc3)[C@H]2C1	.	56	.	.	.
CCOC(=O)C1=C(C)N=c2s/c(=C/c3ccco3)c(=O)n2C1c1cccc(OC)c1 (stereo not drawn)	48	.	.	.	.
CCn1c(N)nc2c1c(=O)n(C)c(=O)n2C	.	.	.	.	.
CCCc1nc2c(=O)n(C)c(=O)nc-2n(C)n1	/	98	/	/	.
N#Cc1c(-c2ccccc2)cc(-c2ccco2)c(C#N)c1N	/	52.9	/	/	.
COc1ccccc1N1CCN(C(=O)c2ccc3nc(-c4ccco4)c(-c4ccco4)nc3c2)CC1	.	72	.	.	.
CC(=O)Nc1ccc(S(=O)(=O)/N=C2/NC(=O)/C(=C\c3ccco3)S2)cc1	.	.	.	.	.
Cc1ccccc1OCC(=O)NNC(=O)c1ccoc1C	/	/	/	.	/
c1ccc2c(c1)ncc1cccn12	.	.	.	.	.
CCCCN1CC(=O)N2[C@H]3c4ccc(OC)cc4OC[C@@H]3[C@H](C(=O)OCC)[C@]2(C)C1=O	/	/	/	.	/
CC(/C=C1\SC(=O)N(CCCC(=O)O)C1=O)=C\c1ccccc1	.	.	.	.	.
O=c1c2c3c(sc2[nH]c(=S)n1Cc1ccco1)CCC3	48.1	.	.	.	.
Cc1onc(-c2ccccc2)c1C(=O)Nc1nc(-c2ccccc2)cs1	54.0	.	.	.	.
Cc1ccc(N2C(=O)C(NC(=O)c3ccccc3)(C(F)(F)F)C3=C2CC(C)(C)CC3=O)cc1 (stereo not drawn)	.	.	.	.	.
Cc1ccc2nc(NC(=O)c3ccc(N4C(=O)CCC4=O)cc3)sc2c1	48	.	35	.	.
O=C(O)CCN1C(=O)C(=C2CCCCCC2)SC1=S	.	.	.	.	.
COc1ccc(CCNC(=O)[C@@H](NC(=O)N2CC(=O)Nc3ccccc32)C(C)C)cc1OC	.	.	.	.	.
Cc1ccc2oc(-c3cccc(NC(=O)/C=C/c4cccc([N+](=O)[O-])c4)c3C)nc2c1	.	.	28	.	.
COc1ccc(C2CC(c3ccccc3)=NN2c2ccc(/C=N/NC(=O)c3ccncc3)cc2)cc1 (stereo not drawn)	48	.	.	.	.
SMILES	core dimer inh	SUMO HTRF inh	EBNA-1 inhibitor	ZTA counter	HCV NS3 hel inh
CCCn1c(/C=C/c2ccccc2)nc2ccccc21	.	.	.	.	.
Cc1cc(=O)n(C2CCS(=O)(=O)C2)[nH]1 (stereo not drawn)	.	90	.	.	.
COc1ccc(-c2c(C(F)(F)F)[nH]n3c(=O)cc(-c4ccccc4)nc23)cc1	.	51	.	.	.
O=C(Nc1nc2c(Br)cccc2s1)C1CC1	.	.	.	.	.
O=S(=O)(Nc1cccc(-c2cn3cccnc3n2)c1)c1ccccc1	.	.	.	.	.
CN(CC(=O)Nc1cccc(F)c1)C(=O)CC1CC2CCC1C2 (stereo not drawn)	.	.	.	.	.
CC(C)c1nc(SCC(=O)NC2CCCC2)c2c(=O)n(C)c(=O)n(C)c2n1	.	.	.	.	.
CC1CCc2c(sc3nc(C(C)(C)C)nc(N4CCN(C(=O)CCl)CC4)c23)C1 (stereo not drawn)	.	.	.	.	.
N#Cc1ccc(C23CC4(C2)[C@H](CN(P(=O)(c2ccccc2)c2ccccc2)[C@@H]4c2ccccc2)C3c2ccc(Cl)nc2)cc1 (stereo partly drawn)	53	.	.	.	/
O=C(Cc1ccc(S(=O)(=O)N2CCOCC2)s1)Nc1nc2c(s1)CCCC2	84	.	.	.	.
Cc1ccc(S(=O)(=O)N2CCCN(c3nc4cc(C)ccc4cc3C#N)CC2)cc1	.	.	.	.	.

From PubChem
